Laboratory results taken from ChEMBL document CHEMBL1144244, “Synthesis and biological activity of enantiomeric pairs of 5-[(E)-cycloalk-2-enylidenemethyl]thiolactomycin congeners” (Bioorg Med Chem Lett, 2008).
Values after ≈ are worked out from the molar mass of the structure shown.

What was measured:
Moraxella catarrhalis = assay: Antibacterial activity against Moraxella catarrhalis ATCC 25238 by agar dilution method; type: functional
Method in brief: (§1)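 MICs determined by agar dilution following CLSI guideline M7-A6 (2003).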

Staphylococcus aureus = assay: Antibacterial activity against Staphylococcus aureus Smith by agar dilution method; type: functional; method in brief: as §1
[1] = Inhibition of fatty acid synthase type 1 in human HepG2 cells assessed as [1-14C]acetate incorporation into cellular fatty acid; type: cell-based
Haemophilus influenzae = assay: Antibacterial activity against Haemophilus influenzae IID983 by agar dilution method; type: functional; method in brief: as §1

SMILES	MIC (Moraxella catarrhalis) [µg/mL]	MIC (Staphylococcus aureus) [µg/mL]	IC50 [1] [µg/mL]	MIC (Haemophilus influenzae) [µg/mL]
C=C/C(C)=C/[C@]1(C)SC(=O)C(C)=C1O	> 128	> 128	0.0437 (≈ 0.208 µM)	
CC1=C(O)[C@@](C)(/C=C2/C=CCCC2)SC1=O	> 64	> 64	> 0.08	> 64
C=C/C(C)=C/[C@@]1(C)SC(=O)C=C1O	16 (≈ 81.5 µM)	> 128	> 0.08	32 (≈ 163 µM)
C=C/C(C)=C/[C@]1(C)SC(=O)C=C1O	> 128	> 128	0.019 (≈ 0.0968 µM)	
C[C@]1(/C=C2/C=CCCCC2)SC(=O)C=C1O	> 64	> 64	0.0133 (≈ 0.0563 µM)	> 64
C[C@]1(/C=C2/C=CCCC2)SC(=O)C=C1O	> 64	> 64	0.057 (≈ 0.256 µM)	> 64
CC1=C(O)[C@](C)(/C=C2/C=C\CCCCC2)SC1=O	64 (≈ 242 µM)	> 128	0.0116 (≈ 0.0439 µM)	> 128
C=C1C(=O)OC(CCCCCCCC)C1C(=O)O (stereo unspecified)			0.0074 (≈ 0.0291 µM)	
CC1=C(O)[C@@](C)(/C=C2/C=CCCCC2)SC1=O	> 64	> 64	0.0254 (≈ 0.101 µM)	> 64
CC1=C(O)[C@](C)(/C=C2/C=CCCC2)SC1=O	> 64	> 64	> 0.08	> 64
C[C@]1(/C=C2/C=C\CCCCC2)SC(=O)C=C1O	128 (≈ 511 µM)	> 128	0.0195 (≈ 0.0779 µM)	> 128
C[C@@]1(/C=C2/C=CCCC2)SC(=O)C=C1O	> 64	> 64	0.0189 (≈ 0.085 µM)	> 64
CC1=C(O)[C@@](C)(/C=C2/C=C\CCCCC2)SC1=O	64 (≈ 242 µM)	> 128	0.0418 (≈ 0.158 µM)	> 128
C[C@@]1(/C=C2/C=C\CCCCC2)SC(=O)C=C1O	64 (≈ 256 µM)	> 128	0.0246 (≈ 0.0983 µM)	> 128
CC1=C(O)[C@](C)(/C=C2/C=CCCCC2)SC1=O	> 64	> 64	0.0149 (≈ 0.0595 µM)	> 64
C[C@@]1(/C=C2/C=CCCCC2)SC(=O)C=C1O	> 64	> 64	0.0226 (≈ 0.0956 µM)	> 64
O=C(O)c1cn(C2CC2)c2cc(N3CCNCC3)c(F)cc2c1=O [CIPROFLOXACIN]	0.031 (≈ 0.0936 µM)	0.063 (≈ 0.19 µM)		0.008 (≈ 0.0241 µM)
C=C/C(C)=C/[C@@]1(C)SC(=O)C(C)=C1O [THIOLACTOMYCIN]	0.25 (≈ 1.19 µM)	128 (≈ 609 µM)	> 0.08	2 (≈ 9.51 µM)
